Test results published in ChEMBL document CHEMBL4038284, “Synthesis of novel quinoline-based 4,5-dihydro-1H-pyrazoles as potential anticancer, antifungal, antibacterial and antiprotozoal agents” (Eur J Med Chem, 2017).
Converted amounts (≈) assume the structure as drawn. The source made the active and inactive calls. No cut-off for these calls is given here.

Key:
NCI-H460 = assay: Growth inhibition of human NCI-H460 cells at 10 uM incubated for 48 hrs by sulforhodamine B assay; format: functional, cell-based
How it was run: (§1)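 NCI 60-line panel, single 10 μM dose. Cells were grown in RPMI-1640 with 5% FBS and 2 mM L-glutamine and pre-incubated 24 h before compound addition (DMSO stock). Exposure was 48 h at 37 °C, 5% CO2. Cells were fixed with cold TCA (10% final), stained with 0.4% SRB, bound dye dissolved in 10 mM Tris base, A515 read. Growth was taken relative to time-zero and untreated control plates.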

Candida albicans [1] = assay: Growth inhibition of Candida albicans ATCC 10231 at 7.8 ug/ml incubated for 48 hrs under dark condition by broth microdilution method relative to control; format: functional; conditions: ATCC 10231, 48 h, read-out: GI
How it was run: (§2)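 CLSI M27-A3 broth microdilution in RPMI-1640, DMSO ≤1%. Inoculum 1-5 × 10^3 CFU/mL. Incubated 48 h at 30 °C, dark. % inhibition = 100 − (OD405 test − sterility control)/(OD405 growth control − sterility control), with growth and sterility control wells. Triplicate.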

HCT-116 = assay: Growth inhibition of human HCT116 cells at 10 uM incubated for 48 hrs by sulforhodamine B assay; format: functional, cell-based
How it was run: (§3)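 NCI 60-cell-line screen at a single 10 µM dose. Cells in RPMI-1640 with 5% FBS and 2 mM L-glutamine, pre-incubated 24 h, then treated for 48 h at 37 °C. TCA fixation, sulforhodamine B staining, absorbance at 515 nm. Percentage growth calculated against time-zero and untreated controls.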

Escherichia coli = assay: Antibacterial activity against Escherichia coli ATCC 25922 after 24 hrs by resazurin dye based microdilution assay; format: functional; conditions: ATCC 25922, 24 h
How it was run: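 MIC taken as the lowest concentration giving visible inhibition and/or by resazurin (1 mg/mL). Gentamicin was the control. Run in duplicate, repeated at least three times.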

TK-10 = assay: Growth inhibition of human TK10 cells at 10 uM incubated for 48 hrs by sulforhodamine B assay; format: functional, cell-based
How it was run: (§4)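 NCI-60 single-dose screen at 10 µM for 48 h. Cells were grown in RPMI-1640 with 5% FBS and 2 mM L-glutamine and preincubated 24 h before compound. Time-zero plates were TCA-fixed at compound addition. After exposure, cells were TCA-fixed, stained with SRB and read at 515 nm. Percentage growth was calculated against time-zero and untreated-control absorbances.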

Cryptococcus neoformans [2] = assay: Growth inhibition of Cryptococcus neoformans ATCC 32264 at 7.8 ug/ml incubated for 48 hrs under dark condition by broth microdilution method relative to control; format: functional; conditions: ATCC 32264, 48 h, read-out: GI; how it was run: as §2
SNB-19 = assay: Growth inhibition of human SNB19 cells at 10 uM incubated for 48 hrs by sulforhodamine B assay; format: functional, cell-based; how it was run: as §4
SK-MEL-28 = assay: Growth inhibition of human SK-MEL-28 cells at 10 uM incubated for 48 hrs by sulforhodamine B assay; format: functional, cell-based; how it was run: as §4
Candida albicans [3] = assay: Antifungal activity against Candida albicans ATCC 10231 incubated for 48 hrs under dark condition by broth microdilution method; format: functional; conditions: ATCC 10231, 48 h
How it was run: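 CLSI M27-A3 broth microdilution in RPMI-1640, DMSO ≤1%, compounds at 250-0.98 µg/mL final. Inoculum 1-5 × 10^3 CFU/mL. Incubated 48 h at 30 °C in a moist dark chamber, read at OD405. MIC80 and MIC50 taken from % inhibition dose-response curves (mean ± SEM, triplicate). Amphotericin B was the positive control.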

KM12 = assay: Growth inhibition of human KM12 cells at 10 uM incubated for 48 hrs by sulforhodamine B assay; format: functional, cell-based; how it was run: as §1
Candida albicans [4] = assay: Growth inhibition of Candida albicans ATCC 10231 at 250 ug/ml incubated for 48 hrs under dark condition by broth microdilution method relative to control; format: functional; conditions: ATCC 10231, 48 h, read-out: GI; how it was run: as §2
RPMI-8226 = assay: Growth inhibition of human RPMI8226 cells at 10 uM incubated for 48 hrs by sulforhodamine B assay; format: functional, cell-based; how it was run: as §1
Cryptococcus neoformans [5] = assay: Growth inhibition of Cryptococcus neoformans ATCC 32264 at 62.5 ug/ml incubated for 48 hrs under dark condition by broth microdilution method relative to control; format: functional; conditions: ATCC 32264, 48 h, read-out: GI; how it was run: as §2
Trypanosoma cruzi = assay: Antitrypanosomal activity against Trypanosoma cruzi Tulahuen intracellular amastigote harboring LacZ infected in human U937 cells after 72 hrs by CPRG/Nonidet reagent based spectrophotometric method; format: functional, cell-based; conditions: U-937, 72 h
How it was run: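 U-937 cells at 2.5 × 10^5 cells/mL in RPMI-1640 with 10% serum and 0.1 µg/mL PMA were infected with β-galactosidase-transfected Tulahuen epimastigotes at 5 parasites per cell. Infected cells were exposed to 50, 12.5, 3.125 and 0.78 µg/mL for 72 h. CPRG (100 uM) and 0.1% Nonidet P-40 were added for 3 h, read at 570 nm. EC50 by Probit. Triplicate, at least two experiments; benznidazole as reference.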

RXF 393 = assay: Growth inhibition of human RXF393 cells at 10 uM incubated for 48 hrs by sulforhodamine B assay; format: functional, cell-based; how it was run: as §1
ACHN = assay: Growth inhibition of human ACHN cells at 10 uM incubated for 48 hrs by sulforhodamine B assay; format: functional, cell-based; how it was run: as §3
IGROV-1 = assay: Growth inhibition of human IGROV1 cells at 10 uM incubated for 48 hrs by sulforhodamine B assay; format: functional, cell-based; how it was run: as §1
Candida albicans [6] = assay: Growth inhibition of Candida albicans ATCC 10231 at 15.62 ug/ml incubated for 48 hrs under dark condition by broth microdilution method relative to control; format: functional; conditions: ATCC 10231, 48 h, read-out: GI; how it was run: as §2
Cryptococcus neoformans [7] = assay: Growth inhibition of Cryptococcus neoformans ATCC 32264 at 125 ug/ml incubated for 48 hrs under dark condition by broth microdilution method relative to control; format: functional; conditions: ATCC 32264, 48 h, read-out: GI; how it was run: as §2
U-937 = assay: Cytotoxicity against human U937 cells after 72 hrs by MTT assay; format: cell-based; conditions: u-937, 72 h
How it was run: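 Exponentially growing U-937 at 1 × 10^5 cells/mL in RPMI-1640 with 10% FBS were exposed to 200, 50, 12.5 and 3.125 µg/mL for 72 h at 37 °C, 5% CO2. MTT for 3 h, stopped with isopropanol/SDS, formazan read at 570 nm, blank-corrected. LC50 by Probit from % viability against untreated cells. Triplicate, at least two independent experiments.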

SN12C = assay: Growth inhibition of human SN12C cells at 10 uM incubated for 48 hrs by sulforhodamine B assay; format: functional, cell-based; how it was run: as §4
Plasmodium falciparum = assay: Antiplasmodial activity against chloroquine-sensitive Plasmodium falciparum 3D7 assessed as reduction in parasitic LDH activity after 48 hrs by Malstat reagent based […] method; format: functional; conditions: 3D7, 48 h
How it was run: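 Unsynchronized P. falciparum 3D7 at 0.5% parasitemia and 1% hematocrit in RPMI with 3% Albumax II. Exposed to 100, 25, 6.25 and 1.56 µg/mL for 48 h at 37 °C under 90% N2/5% CO2/5% O2. After three freeze-thaw cycles, LDH measured with Malstat and NBT/PES, 1 h in the dark, read at 650 nm. IC50 by Probit; triplicate, ≥2 experiments.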

HT-29 = assay: Growth inhibition of human HT-29 cells at 10 uM incubated for 48 hrs by sulforhodamine B assay; format: functional, cell-based; how it was run: as §1

SMILES	growth inhibition (GI) (NCI-H460)	inhibition of growth at 7.8 µg/mL (Candida albicans [1]) [%]	growth inhibition (GI) (HCT-116)	MIC (Escherichia coli) [mg/L]	growth inhibition (GI) (TK-10)	inhibition of growth at 7.8 µg/mL (Cryptococcus neoformans [2]) [%]	growth inhibition (GI) (SNB-19)	growth inhibition (GI) (SK-MEL-28)	MIC50 (Candida albicans [3]) [mg/L]	MIC80 (Candida albicans [3]) [mg/L]	growth inhibition (GI) (KM12)	inhibition of growth at 250 µg/mL (Candida albicans [4]) [%]	growth inhibition (GI) (RPMI-8226)	inhibition of growth at 62.5 µg/mL (Cryptococcus neoformans [5]) [%]	EC50 (Trypanosoma cruzi) [mg/L]	growth inhibition (GI) (RXF 393)	inhibition of growth at 15.62 µg/mL (Candida albicans [6]) [%]	inhibition of growth at 125 µg/mL (Cryptococcus neoformans [7]) [%]	LC50 (U-937) [mg/L]	EC50 (Plasmodium falciparum) [mg/L]	other results
COc1cc(C(=O)/C=C/c2cccc(Nc3ccnc4cc(Cl)ccc34)c2)cc(OC)c1OC	Active	2.51	Active	> 1000	Active	0	Active	Active	≥ 250	≥ 250	Active	13.7	Active	6.09	1.09 (≈ 2.3 µM)	Active	4.77	6.74	0.9 (≈ 1.89 µM)	14.1 (≈ 29.7 µM)	growth inhibition (GI) (ACHN): Active; growth inhibition (GI) (IGROV-1): Active; growth inhibition (GI) (SN12C): Active; growth inhibition (GI) (HT-29): Active
Clc1ccc(C2=NN(c3ccccc3)C(c3cccc(Nc4ccnc5cc(Cl)ccc45)c3)C2)cc1 (stereo unspecified)	inactive	3.8	inactive	> 1000	inactive	0	inactive	inactive	≥ 250	≥ 250	inactive	19.8	inactive	0	16.2 (≈ 31.8 µM)	inactive	4.29	14.6	> 200	11.7 (≈ 23 µM)	growth inhibition (GI) (ACHN): inactive; growth inhibition (GI) (IGROV-1): inactive; growth inhibition (GI) (SN12C): inactive; growth inhibition (GI) (HT-29): inactive
COc1cc(C2=NN(c3ccc(Cl)cc3)C(c3cccc(Nc4ccnc5cc(Cl)ccc45)c3)C2)cc(OC)c1OC (stereo unspecified)	inactive	4.21	inactive	> 1000	inactive	10.4	inactive	inactive	≥ 250	≥ 250	inactive	26.5	inactive	17.1	22.6 (≈ 37.7 µM)	inactive	8.02	17.1	> 200	44.6 (≈ 74.3 µM)	growth inhibition (GI) (ACHN): inactive; growth inhibition (GI) (IGROV-1): inactive; growth inhibition (GI) (SN12C): inactive; growth inhibition (GI) (HT-29): inactive
COc1ccc(C2=NN(C=O)C(c3cccc(Nc4ccnc5cc(Cl)ccc45)c3)C2)cc1 (stereo unspecified)	Active	7.43	Active	> 1000	Active	13.4	Active	Active	≥ 250	≥ 250	Active	34.5	Active	43.5	> 0.15	Active	12.9	52.5	0.3 (≈ 0.657 µM)	16.1 (≈ 35.3 µM)	growth inhibition (GI) (ACHN): Active; growth inhibition (GI) (IGROV-1): Active; growth inhibition (GI) (SN12C): Active; growth inhibition (GI) (HT-29): Active
COc1ccc(C2=NN(c3ccccc3)C(c3cccc(Nc4ccnc5cc(Cl)ccc45)c3)C2)cc1 (stereo unspecified)	inactive	7.57	inactive	> 1000	inactive	4.41	inactive	inactive	≥ 250	≥ 250	inactive	25.6	inactive	10.6	86.8 (≈ 172 µM)	inactive	8.21	16.9	28 (≈ 55.4 µM)	13.7 (≈ 27 µM)	growth inhibition (GI) (ACHN): inactive; growth inhibition (GI) (IGROV-1): inactive; growth inhibition (GI) (SN12C): inactive; growth inhibition (GI) (HT-29): inactive
O=CN1N=C(c2ccc(Cl)cc2)CC1c1cccc(Nc2ccnc3cc(Cl)ccc23)c1 (stereo unspecified)	Active	12	Active	> 1000	Active	39.5	Active	Active	250 (≈ 542 µM)	≥ 250	Active	67.5	Active	59.7	0.7 (≈ 1.52 µM)	Active	22.7	75.7	0.6 (≈ 1.3 µM)	24.7 (≈ 53.6 µM)	growth inhibition (GI) (ACHN): Active; growth inhibition (GI) (IGROV-1): Active; growth inhibition (GI) (SN12C): Active; growth inhibition (GI) (HT-29): Active
O=Cc1cccc(Nc2ccnc3cc(Cl)ccc23)c1		1.48		62.5 (≈ 221 µM)		5.93			250 (≈ 884 µM)	≥ 250		59.2		19.6	1.15 (≈ 4.07 µM)		10.8	38.5	0.6 (≈ 2.12 µM)	14.2 (≈ 50.1 µM)	
